For 92 molecules, activation results are on record in PubChem BioAssay AID624038 (The Scripps Research Institute Molecular Screening Center, 2012).

SMILES strings stand for the structures. Out of some 360,000 compounds screened, about 1,100 (0.31%) were called active.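 Rule for the calls: active = activation above the run cutoff, the mean activation of all test compounds plus 3 SD (cut at about 18% in these data); inactive = the rest.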 The full list was thinned out, with actives kept by preference.

In this experiment the target is Muscarinic acetylcholine receptor M5 (Homo sapiens) (UniProt P08912). Briefly: CHRM5 PAMs potentiating acetylcholine calcium signal – CHO-K1 cells, Fluo-8 calcium fluorescence, primary screen (AID 624038). Particulars: CHO-K1 hM5, Fluo-8 calcium, ACh EC20 PAM; at 3 µM; stronger effect = higher value; 0% = ACh EC20, 100% = ACh EC100. Summed up: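 Assay system: CHO-K1 hM5 cells / Incubation: Fluo-8 loading 80 min at 37 °C plus 30 min room temperature / Technique: Fluo-8 calcium dye fluorescence, kinetic read / Repeats: single replicate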
Muscarinic acetylcholine receptor M5 (Homo sapiens), sequence (P08912 whole entry, looked up): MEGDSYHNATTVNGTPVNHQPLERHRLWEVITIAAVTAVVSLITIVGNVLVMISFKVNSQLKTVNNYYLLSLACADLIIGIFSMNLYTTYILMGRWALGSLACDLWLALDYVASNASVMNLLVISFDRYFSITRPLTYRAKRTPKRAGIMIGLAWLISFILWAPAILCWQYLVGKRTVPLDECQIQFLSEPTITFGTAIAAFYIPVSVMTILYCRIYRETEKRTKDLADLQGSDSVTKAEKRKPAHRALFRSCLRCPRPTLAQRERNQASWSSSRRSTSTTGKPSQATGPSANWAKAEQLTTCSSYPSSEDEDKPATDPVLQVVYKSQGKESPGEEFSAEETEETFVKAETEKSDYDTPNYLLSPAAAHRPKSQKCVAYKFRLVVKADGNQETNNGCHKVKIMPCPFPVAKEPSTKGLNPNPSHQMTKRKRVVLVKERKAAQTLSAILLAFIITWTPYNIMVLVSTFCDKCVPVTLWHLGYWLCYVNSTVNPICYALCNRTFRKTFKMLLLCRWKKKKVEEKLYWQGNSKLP
On to `COc1ccc(Br)cc1CN1CCN(C(=O)c2cccc(OC)c2OC)CC1`, for which the activation is 2.23% (inactive). For `CC(NC(=O)c1cc2cc(Cl)ccc2oc1=N)c1ccccc1` (configuration not stated) the value was 35.2% (active). Turning to `Cc1cc(N/N=C\c2ccc(Br)cc2)nc(-n2nc(C)cc2C)n1`, the activation was 20.4% (active). For `CCCCCNC(=O)C1C(=O)Nc2ccccc2C(=O)N1C(C)(C)C` (configuration not stated) the value was 7.08% (inactive); for `Cc1noc(/C=C/c2ccco2)c1S(=O)(=O)N1CCC(C(=O)N2CCc3ccccc32)CC1`, -9.2% (inactive). For `CCc1ccc(NC(=O)C(=O)N/N=C(\C)CC(=O)NCCOC)cc1` the value was 3.15% (inactive); for `COc1cc(Cn2c3ccc(NC(=O)CC(C)c4ccccc4)cc3c(=O)n2C)ccc1F` (configuration not stated), -5.77% (inactive); for `CCCCNC(=O)c1ccccc1NC(=O)c1ccccc1N(C)S(C)(=O)=O`, 21.6% (active). For `CCCNC(=O)C1(C)CCN(Cc2ccc(Cl)c(Cl)c2)C1` (configuration not stated) the value was 0.24% (inactive); for `CCn1ccnc1CN(C)C(=O)c1ccc2nc(Cc3ccc(OC)cc3)oc2c1`, -3.69% (inactive); for `CCc1nc2ccc(C(=O)N3CCC(O)(Cc4ccccc4)CC3)cn2c1N(C)C(=O)Cc1ccccc1`, 1.27% (inactive).

With `O=C(NNS(=O)(=O)c1ccc(Cl)cc1)C1CCN(Cc2ccccc2)CC1`, the activation is -22.7% (inactive).

As to `Cc1ccccc1C(=O)Nc1ccccc1Sc1ccccc1`, the activation is -14.3% (inactive). In the case of `CN(Cc1ccccc1)C(=O)[C@@H]1CCCN1C(=O)[C@@H]1CCCN1C(=O)c1c(F)cccc1F`, the activation is -3.49% (inactive). With `COC(=O)c1cccc([N+](=O)[O-])c1CS(=O)(=O)c1ccc(C)cc1`, the activation is -5.08% (inactive). With `Cc1ncn(C23CC4CC(CC(O)(C4)C2)C3)n1` the figure was 19.2% (active); with `COC(c1ccccc1)c1nnc(CCC(=O)N2CCN(CCOc3ccccc3)CC2)o1` (configuration not stated), 20% (active); with `CCN(C[C@H]1N[C@@](CC)(C(=O)OC)[C@H]2C(=O)N(C)C(=O)[C@@H]12)C(=O)Nc1ccc(F)cc1`, -0.26% (inactive). For `CCSc1nc2sc3c(c2c(=O)n1-c1ccc(C)cc1)CCN(C)C3` the value was -1.06% (inactive); for `COc1ccc(/C=N/NC(=O)C(C)N(c2ccc(OC)cc2)S(C)(=O)=O)cc1` (configuration not stated), -7.14% (inactive).

`CCOc1cc(C(C(=O)NCC2CCCO2)N(C(=O)Cn2nnc3ccccc32)c2cccc(OC)c2)ccc1O` (configuration not stated): the activation was 19% (active).

Consider `CN(Cc1ccccc1)C(=O)C(=O)c1cn(CC(=O)N2CCCC2)c2ccccc12`, for which the activation is -2.13% (inactive). Consider `O=C(c1ccc(Br)o1)N1CCN(CCOc2ccccc2)CC1`, for which the activation was 4.96% (inactive). Consider `Cc1ccc(C)c(-n2c(SCC(=O)O)nc3sc4c(c3c2=O)CCCC4)c1`, for which the activation is 20.4% (active). As to `CC(NC(=O)C(=O)N/N=C/c1ccc(Cl)cc1)c1ccccc1` (configuration not stated), the activation is -5.3% (inactive). For `CCCCCCCCCCCCN1C(=O)CSC1c1cccnc1` (configuration not stated) the value was 22.7% (active); for `CC(C)Cn1c(=O)c2ccccc2n2c(CCC(=O)NCc3ccccn3)nnc12`, -4.54% (inactive). `COC(=O)c1ccc(Oc2nc(NC(C)C)nc(SC)n2)cc1`: the activation was 2.31% (inactive). With `N#Cc1c(-c2ccccc2)c(-c2ccccc2)n[nH]c1=O` the figure was 20.6% (active). For `CC1CN(CCCOc2ccccc2-c2ccccc2)CC(C)O1` (configuration not stated) the value was 0.63% (inactive). For `CN1CCN(S(=O)(=O)c2ccc(Nc3ccc(F)cc3)nc2)CC1` the value was 11.7% (inactive); for `CC(C)(C)n1nc(Cc2cccc3ccccc23)c(C#N)c1N`, -3.53% (inactive); for `COc1ccccc1-c1n[nH]nc1C1=CC(=O)CC(C)(C)C1`, -0.48% (inactive). Regarding `COc1ccc(OC)c(S(=O)(=O)Nc2c(C)nn(C)c2C)c1`, the activation was 18.8% (active). For `Cc1nn(C)c(C)c1Sc1ccccc1N` the value was -3.24% (inactive); for `O=C(CCn1c(=O)oc2ccccc21)Nc1ccon1`, 3.01% (inactive); for `Cc1nn(Cc2ccccc2)c(C)c1NS(=O)(=O)c1ccccc1`, -9.59% (inactive). With `O=C(OC12CC3CC(CC(C3)C1)C2)c1ccc(NCc2cc(O)ccc2O)cc1` the figure was 21.9% (active). For `Cc1nc(Nc2ccccc2C)c2cnn(C)c2n1` the value was -2.69% (inactive). In the case of `CCc1nnc(NS(=O)(=O)c2ccc(NC(=O)c3cccc(OC(F)(F)C(F)F)c3)cc2)s1`, the activation was 18.4% (active). With `CCOC(=O)C(C)N(c1ccccc1Cl)S(C)(=O)=O` (configuration not stated) the figure was 4.74% (inactive).

As for `CN(C)CCCN1C(=O)CSC1c1ccc([N+](=O)[O-])cc1` (configuration not stated), the activation is 8.84% (inactive). For `COc1ccc(NC(=O)CS(=O)(=O)c2ccccc2)cc1` the value was 18.2% (active). For `O=C(NCc1ccccc1)C1c2ccccc2OCC(=O)N1C1CC1` (configuration not stated) the value was 6.75% (inactive); for `O=C(CNc1cccc(S(=O)(=O)N2CCCCC2)c1)Nc1ccccc1F`, 2.99% (inactive); for `O=C(NC1CCN(C(=S)NCc2ccco2)CC1)c1ccc(F)cc1`, -4.46% (inactive). With `COc1ccc(CCNS(=O)(=O)c2ccc(C(=O)NCc3ccco3)cc2)cc1OC` the figure was 1.67% (inactive); with `O=C(CC1(O)C(=O)N(CN2CCOCC2)c2ccccc21)c1ccccc1` (configuration not stated), 37.4% (active).

`CCOc1ccc(CCNC(=O)C(CC)n2nc(C)n3c(cc4sccc43)c2=O)cc1OCC` (configuration not stated): the activation was -4.37% (inactive). With `Cc1cc(C)nc(SCc2nnc(SCC(=O)Nc3ncc(C)s3)n2Cc2ccco2)n1` the figure was -4.62% (inactive). With `COc1ccc(OCc2cccc(C(=O)N3CCCC3)c2)cc1` the figure was 19.1% (active). With `O=C(CN1C(=O)NC(Cc2ccccc2)(Cc2ccccc2)C1=O)NCC1CCCCC1` the figure was -4.45% (inactive); with `COc1ccccc1NC(=O)c1c(Br)cnn1C`, 0.59% (inactive); with `O=C1COc2ccc(C(=O)COC(=O)c3ccccc3Cl)cc2N1`, -8.98% (inactive). Take `COc1ccc(COC(=O)N/N=C(\C)CC(=O)Nc2ccc(Cl)cc2)cc1`: the activation is -3.42% (inactive). Take `CC(NC(=O)C(=O)Nc1nccs1)c1ccccc1` (configuration not stated): the activation was 20.9% (active). With `Cc1ccc(NC(=O)N2CCSc3ccccc32)cc1` the figure was -6.2% (inactive); with `O=C(O)c1n[nH]nc1-c1ccccc1`, 3.89% (inactive); with `COc1ccc(NC(=O)C(C)SCc2ccccc2)cc1` (configuration not stated), 3.94% (inactive).

On to `CCOC(=O)C1CCCN(C(=O)c2ccc(C)c(F)c2)CC1` (configuration not stated), for which the activation was 0.17% (inactive).

Take `Cc1c(-c2cccc(Cl)c2)nc2ccccc2c1C(=O)OCC(=O)N(C)C1CCS(=O)(=O)C1` (configuration not stated): the activation was 20.2% (active). With `CCCCc1ccc(NC(=O)NCc2cccnc2)cc1` the figure was 2.66% (inactive). With `CCOC(=O)/C(=N\Nc1ccccc1Cl)N(C)C1CCS(=O)(=O)C1` (configuration not stated) the figure was -8.17% (inactive); with `O=C(CCC(=O)n1ncc2ccccc21)NCc1ccccc1Cl`, -1.46% (inactive); with `FC(F)(F)c1ccnc(Oc2ccc(C3=NCCS3)cc2)c1`, -0.95% (inactive).

As for `CCCNCc1cc(OCC)c(OCC(=O)Nc2ccccc2)cc1Br`, the activation was -3.11% (inactive). With `CCCC(C)n1[nH]c(=O)c2c(C)cc(C)nc21` (configuration not stated) the figure was 4.59% (inactive); with `CCN(CC)c1ccc(C2C3CCCCC3(O)CCN2CC(=O)Nc2ccccc2)cc1` (configuration not stated), -6.54% (inactive); with `CCOC(=O)c1cnc2c(c(C)nn2CC)c1Cl`, 0.72% (inactive). Consider `CC1(C(=O)NS(=O)(=O)c2ccc(Cl)cc2)CCN1C(=O)CC1CCCC1` (configuration not stated), for which the activation is 0.43% (inactive). As for `CCN(CCn1cccn1)C(=O)CC1C(=O)NCCN1Cc1cccc(OC)c1OC` (configuration not stated), the activation is -1.21% (inactive).

Regarding `CCOc1ccc(N2C(=O)CC(N(CCc3ccc(OC)c(OC)c3)C(=S)Nc3ccccc3)C2=O)cc1` (configuration not stated), the activation is 21.9% (active).

Regarding `O=C(NNC(=O)C1CCC1)c1ccccc1`, the activation was 2.72% (inactive). With `NC(=O)C1=C[C@@H](c2ccc3c(c2)OCO3)C[C@@H](OCCCCO)O1`, the activation is -3.38% (inactive). For the molecule `O=C(COC(=O)c1ccc(Cl)nc1)NCc1cccs1`, the activation is -12.7% (inactive).

With `CC(C)(C)OC(=O)C[C@@H]1C/C=C\C[C@@H](CC(=O)N[C@H](CO)Cc2ccccc2)C(=O)NCCOC1=O`, the activation was -2.01% (inactive).

With `O=c1c2cc(-c3ccccc3)sc2nc2n1N=C(c1cccs1)CS2`, the activation is 9.65% (inactive). With `CN(C)c1ccc(/C=N/NC(=O)C(O)c2ccc(Br)cc2)cc1` (configuration not stated) the figure was 20.2% (active); with `COc1ccc2c(-c3ccccc3)cc(SCC(=O)N(C)C3CCS(=O)(=O)C3)nc2c1` (configuration not stated), -0.41% (inactive); with `CN(C)/C(=N\OC(=O)c1ccccc1)c1nonc1N`, -4.7% (inactive). For `Cc1ccc(C(=O)NC(C)c2ccccc2)cc1Br` (configuration not stated) the value was -0.29% (inactive); for `COc1ccc(OCC(=O)NCCS(=O)(=O)N2CCN(c3ccc(F)cc3)CC2)cc1`, 5.36% (inactive); for `Cn1ncc2c(Nc3cccc4ccccc34)ncnc21`, 43.5% (active). Turning to `Cc1ccc(C(=O)NC2CCN(C(=O)Nc3ccccc3Cl)CC2)cc1`, the activation was -7.16% (inactive).

For the molecule `O=C(Nc1cccc(C(=O)O)c1)/C(=C\c1ccccc1)NC(=O)c1ccc(Br)o1`, the activation was -2.27% (inactive). On to `CCOC(=O)c1c(C)[nH]c(C(=O)NCCN2CCOCC2)c1C`, for which the activation is -4.21% (inactive). For `Cc1cc(C)n(Cc2cnc(N3CCOCC3)s2)n1` the value was -0.72% (inactive). For `CCc1ccc(N(CC)c2ncnc3nc[nH]c23)cc1` the value was -3.31% (inactive). For `CCCc1nc(N2CCN(C)CC2)c2sc(=S)n(-c3ccccc3)c2n1` the value was -2.27% (inactive); for `COc1cc(C(=O)OCC(=O)NC(C)CCc2ccccc2)cc(OC)c1OC` (configuration not stated), -10.1% (inactive); for `CCOc1ccc(C(=O)NC2CCN(S(=O)(=O)CC)CC2)cc1`, 11.7% (inactive).

For the molecule `Cc1cc(C)nc(-n2nc(C)cc2NC(=O)c2ccc(F)cc2F)n1`, the activation is 3.36% (inactive).
